From ChEMBL document CHEMBL3588757, “Structure-based design, synthesis and biological testing of piperazine-linked bis-epipodophyllotoxin etoposide analogs” (Bioorg Med Chem, 2015)

Key:
Format in all cases: functional
KM12 [1] = test: Cytotoxicity against human KM12 cells assessed as cell growth at 50 uM by SRB assay; details: read-out: Activity
SF-268 = test: Cytotoxicity against human SF268 cells assessed as cell growth at 50 uM by SRB assay; details: read-out: Activity
SF-295 = test: Cytotoxicity against human SF295 cells assessed as cell growth at 50 uM by SRB assay; details: read-out: Activity
LOX IMVI = test: Cytotoxicity against human LOXIMVI cells assessed as cell growth at 50 uM by SRB assay; details: read-out: Activity
[2] = Cytotoxicity against human NCI-ADR-RES cells assessed as cell growth at 50 uM by SRB assay; details: read-out: Activity
UO-31 [3] = test: Cytotoxicity against human UO31 cells assessed as cell growth at 50 uM by SRB assay; details: read-out: Activity
[4] = Cytotoxicity against human Hs578T cells assessed as cell growth at 50 uM by SRB assay; details: Hs-578T, read-out: Activity
In short: (§1)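 Measured in the NCI-60 human tumour cell line panel using five-dose testing. Growth was recorded at each dose for each cell line, and a GI50 was derived for each line.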

NCI-H460 = test: Cytotoxicity against human NCI-H460 cells by SRB assay
In short: (§2)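 NCI-60 panel screen; 5-dose testing giving GI50 per cell line, plus a single 10 µM one-dose test. Method details not given beyond the NCI screen.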

COLO 205 = test: Cytotoxicity against human COLO205 cells by SRB assay
SF-539 = test: Cytotoxicity against human SF539 cells by SRB assay; in short: as §2
SNB-19 [5] = test: Cytotoxicity against human SNB19 cells by SRB assay; in short: as §2
M14 = test: Cytotoxicity against human M14 cells by SRB assay; in short: as §2
IGROV-1 = test: Cytotoxicity against human IGROV1 cells by SRB assay; in short: as §2
T47D = test: Cytotoxicity against human T47D cells by SRB assay; in short: as §2
786-0 [6] = test: Cytotoxicity against human 786-0 cells assessed as cell growth at 0.005 uM by SRB assay; details: read-out: Activity
MOLT-4 [7] = test: Cytotoxicity against human MOLT4 cells assessed as cell growth at 0.05 uM by SRB assay; details: read-out: Activity
HOP-92 = test: Cytotoxicity against human HOP92 cells assessed as cell growth at 0.05 uM by SRB assay; details: read-out: Activity; in short: as §1
HCT-15 = test: Cytotoxicity against human HCT15 cells assessed as cell growth at 0.05 uM by SRB assay; details: read-out: Activity; in short: as §1
PC-3 = test: Cytotoxicity against human PC3 cells assessed as cell growth at 0.05 uM by SRB assay; details: read-out: Activity
MDA-MB-231 = test: Cytotoxicity against human MDA-MB-231/ATCC cells assessed as cell growth at 0.05 uM by SRB assay; details: read-out: Activity
RPMI-8226 = test: Cytotoxicity against human RPMI8226 cells assessed as cell growth at 0.5 uM by SRB assay; details: read-out: Activity
HOP-62 = test: Cytotoxicity against human HOP62 cells assessed as cell growth at 0.5 uM by SRB assay; details: read-out: Activity; in short: as §1
NCI-H522 = test: Cytotoxicity against human NCI-H522 cells assessed as cell growth at 0.5 uM by SRB assay; details: read-out: Activity
KM12 [8] = test: Cytotoxicity against human KM12 cells assessed as cell growth at 0.5 uM by SRB assay; details: read-out: Activity
SW-620 = test: Cytotoxicity against human SW620 cells assessed as cell growth at 0.5 uM by SRB assay; details: read-out: Activity
SK-MEL-2 = test: Cytotoxicity against human SK-MEL-2 cells assessed as cell growth at 0.5 uM by SRB assay; details: read-out: Activity
OVCAR-4 = test: Cytotoxicity against human OVCAR4 cells assessed as cell growth at 0.5 uM by SRB assay; details: read-out: Activity
786-0 [9] = test: Cytotoxicity against human 786-0 cells assessed as cell growth at 0.5 uM by SRB assay; details: read-out: Activity
CAKI-1 [10] = test: Cytotoxicity against human Caki1 cells assessed as cell growth at 0.5 uM by SRB assay; details: read-out: Activity
RXF 393 = test: Cytotoxicity against human RXF393 cells assessed as cell growth at 0.5 uM by SRB assay; details: read-out: Activity
UO-31 [11] = test: Cytotoxicity against human UO31 cells assessed as cell growth at 0.5 uM by SRB assay; details: read-out: Activity
[12] = Cytotoxicity against human Hs578T cells assessed as cell growth at 0.5 uM by SRB assay; details: Hs-578T, read-out: Activity; in short: as §1
CCRF-CEM [13] = test: Cytotoxicity against human CCRF-CEM cells assessed as cell growth at 5 uM by SRB assay; details: read-out: Activity
HL-60(TB) = test: Cytotoxicity against human HL-60(TB) cells assessed as cell growth at 5 uM by SRB assay; details: read-out: Activity; in short: as §1
SNB-19 [14] = test: Cytotoxicity against human SNB19 cells assessed as cell growth at 5 uM by SRB assay; details: read-out: Activity
SK-MEL-5 = test: Cytotoxicity against human SK-MEL-5 cells assessed as cell growth at 5 uM by SRB assay; details: read-out: Activity
UACC-62 = test: Cytotoxicity against human UACC62 cells assessed as cell growth at 5 uM by SRB assay; details: read-out: Activity
OVCAR-3 = test: Cytotoxicity against human OVCAR3 cells assessed as cell growth at 5 uM by SRB assay; details: read-out: Activity
[15] = Cytotoxicity against human NCI-ADR-RES cells assessed as cell growth at 5 uM by SRB assay; details: read-out: Activity
CAKI-1 [16] = test: Cytotoxicity against human Caki1 cells assessed as cell growth at 5 uM by SRB assay; details: read-out: Activity
CCRF-CEM [17] = test: Cytotoxicity against human CCRF-CEM cells assessed as cell growth at 50 uM by SRB assay; details: read-out: Activity
MOLT-4 [18] = test: Cytotoxicity against human MOLT4 cells assessed as cell growth at 50 uM by SRB assay; details: read-out: Activity
NCI-H226 = test: Cytotoxicity against human NCI-H226 cells assessed as cell growth at 50 uM by SRB assay; details: read-out: Activity
[19] = read-out: LC50 (the source's name)
[20] = read-out: pLC50 (the source's name) (converted)

For COc1cc([C@@H]2c3cc4c(cc3[C@@H](NC(=O)CN3CCN(CCCCCCCCCCN5CCN(CC(=O)N[C@@H]6c7cc8c(cc7[C@@H](c7cc(OC)c(O)c(OC)c7)[C@H]7C(=O)OC[C@@H]76)OCO8)CC5)CC3)[C@H]3COC(=O)[C@H]23)OCO4)cc(OC)c1O, the growth at 50 µM (KM12 [1]) was -31%, the growth at 50 µM (SF-268) was -40% and the growth at 50 µM (SF-295) was -44%. It also gave a growth at 50 µM (LOX IMVI) of 3%, a growth at 50 µM [2] of 23% and a growth at 50 µM (UO-31 [3]) of -100%. For the same compound, the growth at 50 µM [4] was -22%, the GI50 (NCI-H460; read-out: GI50) was 2.66 µM and the CC50 (NCI-H460; [19]) was 26.9 µM. It also gave a TGI (NCI-H460; read-out: TGI) of 9.82 µM, a GI50 (NCI-H460; read-out: pGI50 (converted)) of 2.63 µM and a CC50 (NCI-H460; [20]) of 26.9 µM. It also gave a TGI (NCI-H460; read-out: pTGI (converted)) of 9.77 µM, a GI50 (COLO 205; read-out: GI50) of 0.906 µM and a CC50 (COLO 205; [19]) greater than 50 µM. For the same compound, the TGI (COLO 205; read-out: TGI) was 3.52 µM, the GI50 (COLO 205; read-out: pGI50 (converted)) was 0.912 µM and the CC50 (COLO 205; [20]) was greater than 50.1 µM. The TGI (COLO 205; read-out: pTGI (converted)) was 3.55 µM, the GI50 (SF-539; read-out: GI50) was 0.122 µM and the TGI (SF-539; read-out: TGI) was 0.67 µM. For the same compound, the GI50 (SF-539; read-out: pGI50 (converted)) was 0.123 µM, the TGI (SF-539; read-out: pTGI (converted)) was 0.676 µM and the GI50 (SNB-19 [5]; read-out: GI50) was 0.352 µM. The CC50 (SNB-19 [5]; [19]) was 2.79 µM, the TGI (SNB-19 [5]; read-out: TGI) was 1.1 µM and the GI50 (SNB-19 [5]; read-out: pGI50 (converted)) was 0.355 µM. The CC50 (SNB-19 [5]; [20]) was 2.82 µM, the TGI (SNB-19 [5]; read-out: pTGI (converted)) was 1.1 µM and the GI50 (M14; read-out: GI50) was 0.703 µM. The CC50 (M14; [19]) was greater than 50 µM, the TGI (M14; read-out: TGI) was 2.2 µM and the GI50 (M14; read-out: pGI50 (converted)) was 0.708 µM. The CC50 (M14; [20]) was greater than 50.1 µM, the TGI (M14; read-out: pTGI (converted)) was 2.19 µM and the GI50 (IGROV-1; read-out: GI50) was 0.36 µM. For the same compound, the CC50 (IGROV-1; [19]) was greater than 50 µM, the TGI (IGROV-1; read-out: TGI) was 7.59 µM and the GI50 (IGROV-1; read-out: pGI50 (converted)) was 0.363 µM. It also gave a CC50 (IGROV-1; [20]) greater than 50.1 µM, a TGI (IGROV-1; read-out: pTGI (converted)) of 7.59 µM and a GI50 (T47D; read-out: GI50) of 0.463 µM. The CC50 (T47D; [19]) was greater than 50 µM, the TGI (T47D; read-out: TGI) was 9.74 µM and the GI50 (T47D; read-out: pGI50 (converted)) was 0.468 µM. It also gave a CC50 (T47D; [20]) greater than 50.1 µM, a TGI (T47D; read-out: pTGI (converted)) of 9.77 µM and a growth at 0.005 µM (786-0 [6]) of 97%. It also gave a growth at 0.05 µM (MOLT-4 [7]) of 67%, a growth at 0.05 µM (HOP-92) of 73% and a growth at 0.05 µM (HCT-15) of 80%. The growth at 0.05 µM (PC-3) was 89%, the growth at 0.05 µM (MDA-MB-231) was 92% and the growth at 0.5 µM (RPMI-8226) was -2%. For the same compound, the growth at 0.5 µM (HOP-62) was 23%, the growth at 0.5 µM (NCI-H522) was 14% and the growth at 0.5 µM (KM12 [8]) was 74%. For the same compound, the growth at 0.5 µM (SW-620) was 46%, the growth at 0.5 µM (SK-MEL-2) was 74% and the growth at 0.5 µM (OVCAR-4) was 77%. The growth at 0.5 µM (786-0 [9]) was 26%, the growth at 0.5 µM (CAKI-1 [10]) was 81% and the growth at 0.5 µM (RXF 393) was 71%. The growth at 0.5 µM (UO-31 [11]) was 76%, the growth at 0.5 µM [12] was 77% and the growth at 5 µM (CCRF-CEM [13]) was -10%. For the same compound, the growth at 5 µM (HL-60(TB)) was -44%, the growth at 5 µM (SNB-19 [14]) was -81% and the growth at 5 µM (SK-MEL-5) was 52%. The growth at 5 µM (UACC-62) was 65%, the growth at 5 µM (OVCAR-3) was 40% and the growth at 5 µM [15] was 53%. It also gave a growth at 5 µM (CAKI-1 [16]) of 28%, a growth at 50 µM (CCRF-CEM [17]) of 2% and a growth at 50 µM (MOLT-4 [18]) of -100%. It also gave a growth at 50 µM (NCI-H226) of -95%.
